Experimental data pooled from the literature.
Compare with care: the assays were run in different laboratories.
Target: Mitogen-activated protein kinase 10 (MAPK10, Homo sapiens, UniProt P53779)

| Compound | read-out | action | technique | concentration | measurement | value |
| --- | --- | --- | --- | --- | --- | --- |
| COc1cc(-c2cc(-c3ccc(N4CCNCC4)cc3)cnc2C)cc(OC)c1OC | enzyme activity | inhibitor |  | 1 µM | inhibition | 3% |
| FC(F)c1nc2ccccc2n1-c1nc(N2CCOCC2)nc(N2CCOCC2)n1 | enzyme activity | inhibitor |  | 10 µM | remaining activity | 88% |
| Nc1ncnc2occ(-c3ccc(NC(=O)Nc4cc(C(F)(F)F)ccc4F)cc3)c12 | cell-free assay | inhibitor |  | 20 µM | remaining signal | 1.3% |
| C[C@@]1(Cc2ccc(C#N)cc2)C(=O)N(c2cc(Cl)cc(Cl)c2)c2ncc(C(=O)NC3(c4nc(C5CCC5)no4)CC3)n21 | cell-free assay |  | competition with immobilised ligand | 1 µM | remaining binding | 100% |
| CC(C)(C)c1nc(-c2cccc(NS(=O)(=O)c3c(F)cccc3F)c2F)c(-c2ccnc(N)n2)s1 | enzyme activity | inhibitor | radiometric | 1 µM | remaining activity | 118% |
| FC(F)(F)Oc1cccc(-c2cnc3ccc(-c4ccncc4)nn23)c1 | enzyme activity | inhibitor | radiometric | 1 µM | activity vs control | 85% |
| Clc1ccc(Nc2nnc(Cc3ccncc3)c3ccccc23)cc1 | cell-free assay |  |  | 0.5 µM | remaining signal | 116% |
| Cc1c(NC(=O)c2cc(C(N)=O)nc3cc(F)ccc23)c(C(F)(F)F)nn1Cc1ccc(C(C)(C)C)cc1 | cell-free assay |  | competition with immobilised ligand | 1 µM | remaining binding | 100% |
| N#CCCc1ccc2c(c1)-c1[nH]c3ccc([N+](=O)[O-])cc3c1CC(=O)N2 | cell-free assay |  |  | 0.5 µM | remaining signal | 93.3% |
| CCC(=O)N[C@@H]1CC[C@H](C(=O)N(C)c2ccc(-c3nc4ccccc4o3)cc2)C1 | cell-free assay |  | competition with immobilised ligand | 1 µM | remaining binding | 100% |
| CCCS(=O)(=O)Nc1ccc(F)c(C(=O)c2c[nH]c3ncc(-c4ccc(Cl)cc4)cc23)c1F | enzyme activity | inhibitor |  | 1 µM | inhibition | < 10% |
| CN1CC(Oc2cnc(C#N)cc2-c2ccn3nc(NC(=O)C4CC4)cc3c2)C1 | enzyme activity | inhibitor |  | 1 µM | inhibition | 2% |
| CS(=O)(=O)c1cc(C2(NC(=O)c3cncc4c3cnn4-c3ccc(F)cc3)CC2)ccn1 | cell-free assay |  | competition with immobilised ligand | 1 µM | remaining binding | 100% |
| Nc1ncnc2c1ncn2[C@@H]1O[C@H](COP(=O)(O)OP(=O)(O)OP(=O)(O)O)[C@@H](O)[C@H]1O | thermal stability |  | DSF | 200 µM | ΔTm | 2.73 °C |
| CS(=O)(=O)N1CCCC(NC(=O)[C@H](CCC2CCCCC2)NC(=O)c2ccc(CNc3ncnc4c3nnn4-c3ccccc3)cc2)C1 (stereo partly drawn) | cell-free assay |  | competition with immobilised ligand | 0.1 µM | remaining binding | 100% |
| COc1cc2ncnc(Nc3ccc(Oc4ccccc4)cc3C)c2cc1OC | enzyme activity | inhibitor |  | 1 µM | inhibition | 5% |
| Cc1cc(NC(=O)c2cccc3cc(-c4cccc5[nH]nc(N)c45)ccc23)ccc1F | enzyme activity | inhibitor |  | 0.1 µM | activity vs control | 102% |
| COc1cc(Nc2cnc(C#N)c(O[C@H](C)CN(C)C)n2)ncc1-c1cnn(C)c1 | enzyme activity | inhibitor | radiometric | 10 µM | remaining activity | 97% |
| COc1cc(/C=C/C(=O)CC(=O)/C=C/c2ccc(O)c(OC)c2)ccc1O | enzyme activity | inhibitor |  | 1 µM | activity vs control | 109% |
| Cc1ccc(C(=O)NCc2ccsc2)cc1C#Cc1cn(C(C)C)c2ncnc(N)c12 | enzyme activity | inhibitor |  | 1 µM | activity vs control | 84% |
| C[C@H](c1ccnc(Nc2nc3ccc(-c4cc(N(C)C)ncn4)cc3[nH]2)c1)N1CCN(C(=O)CC(F)(F)F)CC1 | cell-free assay |  | competition with immobilised ligand | 0.1 µM | remaining binding | 81% |
| CNC(=O)c1cc(Oc2ccc(NC(=O)Nc3ccc(Cl)c(C(F)(F)F)c3)cc2)ccn1 | enzyme activity | inhibitor |  | 0.3 µM | inhibition | 9% |
| CC1=C(C#N)C(c2ccc3c(c2)c(NC(=O)c2ccccc2C)nn3C)C(C#N)=C(C)N1 | cell-free assay |  | competition with immobilised ligand | 1 µM | remaining binding | 100% |
| Cc1cnc(NC2CCOCC2)nc1-n1cnc(C(=O)NC(CN)c2cc(F)cc(Cl)c2)c1 (stereo not drawn) | enzyme activity | inhibitor | radiometric | 1 µM | remaining activity | 55% |
